Source: PubChem (several laboratories)
Mdm2 ligase inh = inhibitors of human Mdm2 E3 ubiquitin ligase | hit rate 0.11% among 210,000 | signal enhancement, % at 5 µM | Q00987 | AID 1230 | cell-based MDM2 ubiquitination luciferase reporter, 2 h; 0 = plate control, 100 = twice control, blank-subtracted;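 active = signal enhancement of 30% or more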;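 also: luminescence tracks abundance of the self-degrading MDM2-luciferase fusion protein; higher signal means inhibition of MDM2 E3 ligase activity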
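Assay system: mammalian cells stably expressing self-ubiquitinating, self-degrading MDM2 E3–luciferase fusion. Quantity: 2000 cells in each well. Medium: DMEM culture medium. Compound dosing: single-point 5 µM. Timing: cell settling 4 h, compound treatment 2 h, both 37 °C. Technique: luciferase luminescence. Read-out basis: percent signal gain over controls, blank-subtracted. Benchmarks: plate controls and plate blanks.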
S1P3 antag = antagonists of human S1P3 receptor. Q99500. CHO S1P3 NFAT-BLA reporter, FRET fluorescence, antagonist mode. AID 485. inhibition, % at 4.98 µM. hit rate 0.27% among 170,000;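 active = inhibition above the plate cutoff, the mean inhibition of test wells on that plate plus 3 SD, cut at about 28% in these data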;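 also: cells challenged with S1P at its EC80 of 0.8 µM; blue over green emission ratio from cleaved BLA substrate after 4 h stimulation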
Target sequence (Q99500 whole entry, looked up): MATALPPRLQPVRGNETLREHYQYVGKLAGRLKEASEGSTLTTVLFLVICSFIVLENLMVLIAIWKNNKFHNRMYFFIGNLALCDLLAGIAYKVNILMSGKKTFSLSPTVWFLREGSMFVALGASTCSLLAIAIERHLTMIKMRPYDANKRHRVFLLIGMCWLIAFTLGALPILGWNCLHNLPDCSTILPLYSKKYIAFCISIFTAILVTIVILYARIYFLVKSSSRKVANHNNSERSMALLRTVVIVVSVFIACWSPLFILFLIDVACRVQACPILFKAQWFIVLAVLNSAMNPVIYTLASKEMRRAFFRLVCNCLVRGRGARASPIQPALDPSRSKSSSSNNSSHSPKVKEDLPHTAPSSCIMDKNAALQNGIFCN
Hsp70 activator = Hsp70 transcriptional activation, primary screen | HeLa Hsp70 promoter luciferase reporter, luminescence; scaled: vehicle 0, proteasome-inhibitor control 100% | activation, % at 10 µM | hit rate 0.04% among 200,000 | AID 1203;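 active = activation above the mean across all tested compounds plus 3 SD, cutoff set per campaign, cut at about 5.5% in these data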
CHOP inhibitor = blocks CHOP induction under ER stress | CHO-K1 CHOP-promoter luciferase, tunicamycin-induced, 15-18 h | inhibition, % at 10 µM | hit rate 3.8% among 220,000 | AID 2732;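 active = compounds that reduced the stress-induced luciferase reporter signal by more than about 70% of percent inhibition, limit read from the data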
Each line names hits and unclear results; the compound was inactive in the other large screens; ! = not active in a repeat. Sampled rows, rich in hits. Any-hit rate of the full collection: about 4%.

C=C(C)C(=O)Nc1cccc(C2=NOC3(C2)C[C@@H](C(N)=O)N(C(=O)CC(c2ccccc2)c2ccccc2)C3)c1 (stereo partly specified)	none (no result: S1P3 antag, Hsp70 activator)
S=c1[nH]nc(-c2ccncc2)n1/N=C/C(Cl)=C\c1ccccc1	CHOP inhibitor 76.0
COc1ccccc1N1CCN(Cc2nc(N)nc(Nc3ccc(C)c(Cl)c3)n2)CC1	CHOP inhibitor 76.4
CC(C)(C)c1ccc(OCC(=O)Nc2ccc3c4c(cccc24)C(=O)NC3=O)cc1	none
COc1ccc(N2C(=S)NC3CS(=O)(=O)CC32)cc1 (stereo unspecified)	none (no result: Hsp70 activator)
CCCCCCCNc1cccc(C)c1	none (no result: Hsp70 activator)
COC(=O)c1c(C)[nH]c(C(=O)CSc2ccc(Cl)cc2)c1C	none (no result: S1P3 antag)
COC(=O)c1sccc1NC(=O)Nc1cccc(Cl)c1Cl	CHOP inhibitor 84 (no result: S1P3 antag)
CNc1oc(-c2ccc(Cl)cc2)nc1P(=O)(c1ccccc1)c1ccccc1	CHOP inhibitor 71.0 (no result: S1P3 antag)
COC(=O)c1ccc(Oc2nc(N3CCCCC3)nc(N3CCOCC3)n2)cc1	CHOP inhibitor 71
O=C(CNCC1CCCO1)NCc1ccco1 (stereo unspecified)	none
O=C(Nc1ccc2oc(-c3ccccc3Cl)nc2c1)c1cncc(Br)c1	CHOP inhibitor 71
Nc1ncnc2c1nc(Br)n2C1OC2COP(=O)(O)O[C@@H]2C1O (stereo partly specified)	none (no result: Mdm2 ligase inh, S1P3 antag, Hsp70 activator)
O=C(CS(=O)(=O)c1cn(Cc2ccc(Cl)cc2)c2ccccc12)N1CCCCC1	none (no result: S1P3 antag)
COc1ccccc1C(=O)Oc1ccc(C(C)(C)C)cc1	CHOP inhibitor 74.9 (no result: S1P3 antag)
O=C(COC(=O)C12CC3CC(CC(Br)(C3)C1)C2)Nc1cccnc1Cl	none
CCC(CC)C(=O)Nc1cc(C)c2c(=O)oc3ccccc3c2n1	CHOP inhibitor 78.6 (no result: Hsp70 activator)
NS(=O)(=O)c1ccc(-c2ccc(/C=C3\C(=O)Nc4cc(Cl)ccc43)o2)cc1	none
O=C(CSc1nnnn1-c1ccccc1)Nc1nc(-c2ccccc2)ns1	CHOP inhibitor 86
COc1ccc2c(c1)CCc1c(C(=O)Nc3ccc(OC)c(OC)c3)noc1-2	CHOP inhibitor 76.4
COc1ccc(/C=C/C(=O)C2CC2)cc1COc1cccc(C)c1C	none (no result: Hsp70 activator)
C/C(=N/NC(=O)Cc1ccccc1)c1ccc(C)s1	none
CCCCOC(=O)CSc1nnc(-c2ccc(Cl)cc2Cl)o1	CHOP inhibitor 70.8
Cc1ccc(CNC(=O)Cc2csc(Nc3nc(=S)[nH]c4ccccc34)n2)cc1	none (no result: S1P3 antag)
CCCCOc1ccc([N+](=O)[O-])cc1C(=O)O	none
CC(=O)c1cccc(NC(=O)Cn2c(=O)oc3cc(S(=O)(=O)N4CCCC4)ccc32)c1	none (no result: Hsp70 activator)
Nc1c(N=Nc2cccc(Cl)c2)c(=O)[nH]n1-c1ccccc1	CHOP inhibitor 72 (no result: S1P3 antag)
COc1ccc(Oc2nnc(-c3ccc(C)cc3)c3ccccc23)cc1	CHOP inhibitor 83 (no result: S1P3 antag)
NC(=O)CC(NC(=O)Cc1ccc(Br)cc1)c1ccc(NCC2CC2)c([N+](=O)[O-])c1 (stereo unspecified)	CHOP inhibitor 77 (no result: S1P3 antag, Hsp70 activator)
C#CCn1c(=NC(=O)c2ccc(S(=O)(=O)N3CCc4ccccc4C3)cc2)sc2cc(S(N)(=O)=O)ccc21	CHOP inhibitor 110
Cc1cc(=O)oc2cc(NC(=O)C3COc4ccccc4O3)ccc12 (stereo unspecified)	CHOP inhibitor 89
COc1cc(/C=C(\NC(=O)c2ccccc2)C(=O)Nc2cccc(O)c2)c([N+](=O)[O-])cc1OC	none (no result: S1P3 antag)
c1cnc2c(c1)ccc1cccnc12	CHOP inhibitor 74!
CN(CC(=O)Nc1ccc(C#N)cc1)Cc1ccc(Cl)cc1	none
CCCCN(Cc1ccccc1)S(=O)(=O)c1cc(Br)cc2c1N(C(C)=O)C(C)C2 (stereo unspecified)	CHOP inhibitor 84.4 (no result: S1P3 antag)
Cc1ccc(C(=O)CNc2ccc(Cl)cc2)cc1	none
CC(=O)c1ccc(N2CCN(c3ncc(C(F)(F)F)cc3Cl)CC2)cc1	CHOP inhibitor 79 (no result: S1P3 antag)
O=C(CN1C(=O)c2ccccc2C1=O)NCc1ccccn1	none (no result: S1P3 antag)
Clc1cccc(Nc2nc(-c3cccnc3)cs2)c1	none
Cc1nn(Cc2c(F)c(F)c(F)c(F)c2F)c(C)c1NC(=O)c1ccc(COc2ccc(Cl)cc2Cl)o1	CHOP inhibitor 70.2
COC(=O)c1c(-c2ccccc2Cl)noc1/C=C/N(C)C	Mdm2 ligase inh 42
CC(=O)c1ccc(N2CCN(c3ccc(C(F)(F)F)cn3)CC2)cc1	S1P3 antag 77, CHOP inhibitor 83
CCCCN(CC)S(=O)(=O)c1ccc(C(=O)Nc2nnc(-c3ccccc3Cl)o2)cc1	CHOP inhibitor 88
COCCn1c(C2CCCCC2)nc2sc3ccccc3c(=O)c2c1=O	CHOP inhibitor 92
CCc1nnc(NC(=O)Cn2c(=O)oc3ccccc32)s1	none (no result: S1P3 antag)
COc1ccccc1-c1nnc(NC(=O)c2ccccc2F)o1	none
CC(C)NC(=O)CN1CCC(c2ccccc2)C(O)C1 (stereo unspecified)	none
COc1ccc(Cl)cc1NC(=O)c1cc(-c2ccccc2O)n[nH]1	none
COc1cccc(NCc2cc(=O)oc3cc(-c4ccccc4)c(O)cc23)c1	CHOP inhibitor 82
COc1cc2c(cc1OC)C(c1ccc(-c3ccc(Cl)c(Cl)c3)o1)=NCC2	CHOP inhibitor 80.2 (no result: S1P3 antag)
COc1ccc(OC)c(C(=O)COC(=O)c2ccccc2O)c1	none
CC1=C(C(=O)OC(C)C)C(c2ccccc2Cl)CC(=O)N1 (stereo unspecified)	CHOP inhibitor 76.4
COc1cc(OC)nc(Oc2ccccc2C(=O)Oc2ccc(C)cc2)n1	none (no result: S1P3 antag)
Cc1cccc(-n2ncc3c(N4CCC(C)CC4)ncnc32)c1	CHOP inhibitor 73
CCCCNC(=O)Cc1cc(=O)[nH]c(=O)[nH]1	none
COc1ccc(N=c2oc3c(OC)cccc3cc2C(=O)NCc2ccco2)c(OC)c1	CHOP inhibitor 89
Cc1nc2c(ncn2-c2ccccc2)c(=O)n1NC(=O)CN1CCN(C)CC1	none (no result: Hsp70 activator)
CCOC(=O)c1c(NC(=O)c2c(C(=O)O)cccc2[N+](=O)[O-])sc(C)c1C	none
O=C(C1CC2C=CC1C2)N1CCN(c2ccccc2)CC1 (stereo unspecified)	none
COc1ccc(NC(=S)Nc2cc(-c3ccccc3)[nH]n2)cc1Cl	CHOP inhibitor 77.9 (no result: S1P3 antag)
Cc1cc(C(=O)COC(=O)c2ccccc2Br)c(C)n1CC1CCCO1 (stereo unspecified)	CHOP inhibitor 76.8 (no result: Mdm2 ligase inh, Hsp70 activator)
Cc1cccc(-c2noc(CSc3ccccc3)n2)c1	CHOP inhibitor 70.5 (no result: S1P3 antag)
O=C(Nc1ccc(O)cc1)c1c(O)c2c([nH]c1=O)CCCC2	none
Cc1ccccc1Cn1c(=O)n(CCC(=O)NCc2ccc3c(c2)OCO3)c(=O)c2ccccc21	CHOP inhibitor 87 (no result: S1P3 antag)
CC(=O)Nc1ccc(N2CCN(c3ccc(C(F)(F)F)cn3)CC2)nc1	none (no result: Hsp70 activator)
Cc1cc(C(=O)COC(=O)c2cc(O)c3ccccc3c2O)c(C)n1CC1CCCO1 (stereo unspecified)	none
O=S(=O)(N/N=C\c1cn(-c2ccccc2)nc1-c1ccccc1)c1ccccc1	CHOP inhibitor 95.6 (no result: S1P3 antag)
COc1ccc(-c2nc(-c3ccccc3)c(-c3cc([N+](=O)[O-])ccc3C)[nH]2)cc1O	CHOP inhibitor 74 (no result: S1P3 antag)
O=C1C2C3C=CC(CC3)C2C(=O)N1/N=C/c1ccc(O)c(O)c1 (stereo unspecified)	none
